From ChEMBL document CHEMBL3758131, “Towards new 5-HT7 antagonists among arylsulfonamide derivatives of (aryloxy)ethyl-alkyl amines: Multiobjective based design, synthesis, and antidepressant and anxiolytic properties” (Eur J Med Chem, 2016)
pKi: −log10 of the molar value.

Legend:
Mus musculus [1] = experiment: Antidepressant activity in C57BL/6J mouse assessed as number of events at […], ip measured over 6 mins by tail suspension test (reference value: 1325.1 +/- 77.8 to 1773.4 +/- 109.9); type: functional
Mus musculus [2] = experiment: Antidepressant activity in C57BL/6J mouse assessed as number of events at 5 mg/kg, ip measured over 6 mins by tail suspension test (reference value: 1325.1 +/- 77.8 to 1773.4 +/- 109.9); type: functional
Mus musculus [3] = experiment: Antidepressant activity in C57BL/6J mouse assessed as immobility time at 0.625 mg/kg, ip measured over 6 mins by tail suspension test (reference value: 160.7 +/- 12 to 170.6 +/- 9 sec); type: functional
Mus musculus [4] = experiment: Antidepressant activity in C57BL/6J mouse assessed as immobility time at […] mg/kg, ip measured over 6 mins by tail suspension test (reference value: 160.7 +/- 12 to 170.6 +/- 9 sec); type: functional
Mus musculus [5] = experiment: Antidepressant activity in C57BL/6J mouse assessed as immobility time at […], ip measured over 6 mins by tail suspension test (reference value: 160.7 +/- 12 to 170.6 +/- 9 sec); type: functional
Mus musculus [6] = experiment: Antidepressant activity in C57BL/6J mouse assessed as immobility time at 5 mg/kg, ip measured over 6 mins by tail suspension test (reference value: 160.7 +/- 12 to 170.6 +/- 9 sec); type: functional
Mus musculus [7] = experiment: Antidepressant activity in ip dosed albino Swiss mouse assessed as decrease in immobility time at MED by forced swim test; type: functional
Homo sapiens = organism: Homo sapiens; experiment: Selectivity index ratio of Ki for human 5-HT1A receptor to Ki for human 5-HT7B
D(2) dopamine receptor = D(2) dopamine receptor (Homo sapiens, UniProt P14416); experiment: Displacement of [3H]-Raclopride from human D2L receptor expressed in HEK293 cells after 1 hr; type: cell-based
Outline: (§1)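 Membranes from stably transfected HEK293 cells were homogenized in assay buffer and spun twice at 35,000 g with a 15-min 37 °C step between. Binding ran 1 h at 37 °C and was stopped by rapid filtration, then filter radioactivity was counted. 5-HT6 buffer: 50 mM Tris-HCl, 0.5 mM EDTA, 4 mM MgCl2, with methiothepine for nonspecific binding. D2L buffer: Tris-HCl, EDTA, MgCl2, 120 mM NaCl, KCl, CaCl2, ascorbate, with (+)butaclamol for nonspecific binding. Triplicate, 7–8 concentrations (10^-11–10^-4 M).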

[8] = molecular target: 5-hydroxytryptamine receptor 6 (Homo sapiens, UniProt P50406); experiment: Displacement of [3H]-LSD from human 5-HT6 receptor expressed in HEK293 cells after 1 hr; type: cell-based; outline: as §1
[9] = molecular target: 5-hydroxytryptamine receptor 2A (Homo sapiens, UniProt P28223); experiment: Displacement of [3H]-Ketanserin from human 5-HT2A receptor expressed in HEK293 cells after 1 hr; type: cell-based
[10] = molecular target: T1, 5-hydroxytryptamine receptor 7 (Homo sapiens, UniProt P34969); experiment: Antagonist activity at human 5-HT7B receptor expressed in CHO cells assessed as inhibition of 5-CT induced cAMP production at 10^-7 M after 30 mins by TR-FRET assay; type: functional, cell-based
[11] = molecular target: T1, 5-hydroxytryptamine receptor 7; experiment: Displacement of [3H]-5-CT from human 5-HT7B receptor expressed in HEK293 cells after 1 hr; type: cell-based
Outline: (§2)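 Competition binding on membranes from HEK293 cells stably expressing human 5-HT7b or 5-HT1A. Incubation 1 h, at 37 °C for 5-HT7b and at room temperature for 5-HT1A. Non-specific binding defined with 10 µM 5-HT.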

[12] = molecular target: T2, 5-hydroxytryptamine receptor 1A (Homo sapiens, UniProt P08908); experiment: Displacement of [3H]-8-OH-DPAT from human 5-HT1A receptor expressed in HEK293 cells after 1 hr; type: cell-based; outline: as §2
T2 sequence (P08908 whole entry): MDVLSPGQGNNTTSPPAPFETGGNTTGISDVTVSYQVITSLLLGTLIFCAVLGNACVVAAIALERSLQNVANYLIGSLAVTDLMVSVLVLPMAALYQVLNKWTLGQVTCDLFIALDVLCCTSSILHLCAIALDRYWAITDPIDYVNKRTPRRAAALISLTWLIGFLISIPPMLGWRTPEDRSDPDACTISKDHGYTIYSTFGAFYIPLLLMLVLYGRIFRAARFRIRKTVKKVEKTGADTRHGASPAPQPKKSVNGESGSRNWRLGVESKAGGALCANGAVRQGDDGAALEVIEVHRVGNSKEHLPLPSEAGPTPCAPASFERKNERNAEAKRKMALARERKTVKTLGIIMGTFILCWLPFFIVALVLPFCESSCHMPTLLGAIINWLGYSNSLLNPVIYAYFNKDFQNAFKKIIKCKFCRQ

Mus musculus [13] = experiment: Antidepressant activity in ip dosed C57BL/6J mouse assessed as reduction in immobility time of mouse by tail suspension test; type: functional; conditions: read-out: MED
Rattus norvegicus = experiment: Antidepressant activity in ip dosed Wistar rat assessed as reduction in immobility time of rat by forced swim test; type: functional; conditions: read-out: MED
Outline: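 Male Wistar rats (220-250 g), ip injection 30 min before test. Day 1: 15-min pre-swim in a cylinder with 15 cm of water at 25 °C, then drying under a lamp. Next day: total immobility recorded over the whole 5-min test, with fresh water for each rat.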

Mus musculus [14] = experiment: Toxicity in ip dosed C57BL/6J mouse assessed as effect on spontaneous locomotory activity at MED measured over 6 mins; type: organism-based; conditions: in vivo, 0.1 h
Outline: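 Mice habituated 30 min in individual cages, then ambulation counted over a period matching each behavioural test: 6 min for the tail suspension test and 1 min 15 s for the four-plate test. Compounds given ip at the active doses.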

Mus musculus [15] = experiment: Antidepressant activity in C57BL/6J mouse assessed as average force at 0.625 mg/kg, ip measured over 6 mins by tail suspension test (reference value: 0.281 +/- 0.018 to 0.359 +/- 0.027 N); type: functional
Mus musculus [16] = experiment: Antidepressant activity in C57BL/6J mouse assessed as average force at […] mg/kg, ip measured over 6 mins by tail suspension test (reference value: 0.281 +/- 0.018 to 0.359 +/- 0.027 N); type: functional
Mus musculus [17] = experiment: Antidepressant activity in C57BL/6J mouse assessed as average force at […], ip measured over 6 mins by tail suspension test (reference value: 0.281 +/- 0.018 to 0.359 +/- 0.027 N); type: functional
Mus musculus [18] = experiment: Antidepressant activity in C57BL/6J mouse assessed as average force at 5 mg/kg, ip measured over 6 mins by tail suspension test (reference value: 0.281 +/- 0.018 to 0.359 +/- 0.027 N); type: functional
[19] = molecular target: Adrenergic receptor alpha-1 (Rattus norvegicus); experiment: Displacement of [3H]-prazosin from rat alpha1 adrenoceptor in rat cerebral cortex after 1 hr
Mus musculus [20] = experiment: Toxicity in ip dosed Albino Swiss mouse assessed as effect on spontaneous locomotory activity at MED measured over 2 to 6 mins; conditions: in vivo

T1 sequence (P34969 whole entry): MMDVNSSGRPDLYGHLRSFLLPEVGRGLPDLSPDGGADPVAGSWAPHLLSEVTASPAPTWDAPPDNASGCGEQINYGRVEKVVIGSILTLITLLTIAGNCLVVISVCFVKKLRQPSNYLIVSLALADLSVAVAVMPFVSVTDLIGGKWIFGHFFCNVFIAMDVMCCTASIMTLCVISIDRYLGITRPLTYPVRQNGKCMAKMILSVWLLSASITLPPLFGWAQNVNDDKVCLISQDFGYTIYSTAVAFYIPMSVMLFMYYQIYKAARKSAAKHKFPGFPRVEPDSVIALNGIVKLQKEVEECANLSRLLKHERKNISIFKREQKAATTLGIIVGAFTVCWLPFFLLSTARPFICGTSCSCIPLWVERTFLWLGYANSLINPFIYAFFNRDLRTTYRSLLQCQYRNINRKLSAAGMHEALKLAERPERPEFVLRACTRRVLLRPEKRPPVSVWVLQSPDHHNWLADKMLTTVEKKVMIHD
Sequence of D(2) dopamine receptor (P14416 whole entry): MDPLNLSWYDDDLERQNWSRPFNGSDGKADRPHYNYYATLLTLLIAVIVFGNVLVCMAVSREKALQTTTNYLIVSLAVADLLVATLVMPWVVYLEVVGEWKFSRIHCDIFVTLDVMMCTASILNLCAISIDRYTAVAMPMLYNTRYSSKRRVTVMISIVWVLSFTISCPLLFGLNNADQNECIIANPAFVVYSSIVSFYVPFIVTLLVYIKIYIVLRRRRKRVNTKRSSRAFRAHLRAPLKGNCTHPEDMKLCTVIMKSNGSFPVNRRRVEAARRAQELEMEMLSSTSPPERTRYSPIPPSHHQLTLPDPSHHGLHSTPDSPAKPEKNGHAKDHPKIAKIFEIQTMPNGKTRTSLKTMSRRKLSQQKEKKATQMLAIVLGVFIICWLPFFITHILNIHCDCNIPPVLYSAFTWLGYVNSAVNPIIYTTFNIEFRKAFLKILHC
Sequence of 5-hydroxytryptamine receptor 6 (P50406 whole entry): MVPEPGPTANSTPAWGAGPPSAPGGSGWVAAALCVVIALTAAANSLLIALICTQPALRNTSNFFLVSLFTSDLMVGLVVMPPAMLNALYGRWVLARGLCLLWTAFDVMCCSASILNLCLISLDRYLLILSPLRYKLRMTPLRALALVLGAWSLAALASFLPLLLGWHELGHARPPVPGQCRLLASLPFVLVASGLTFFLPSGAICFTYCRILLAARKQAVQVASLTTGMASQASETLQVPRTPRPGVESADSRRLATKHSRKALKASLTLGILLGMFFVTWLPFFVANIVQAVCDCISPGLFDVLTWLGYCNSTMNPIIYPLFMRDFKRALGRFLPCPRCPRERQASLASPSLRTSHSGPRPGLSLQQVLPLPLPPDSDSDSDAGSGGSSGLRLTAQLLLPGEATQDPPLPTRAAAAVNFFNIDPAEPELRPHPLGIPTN
Sequence of 5-hydroxytryptamine receptor 2A (P28223 whole entry): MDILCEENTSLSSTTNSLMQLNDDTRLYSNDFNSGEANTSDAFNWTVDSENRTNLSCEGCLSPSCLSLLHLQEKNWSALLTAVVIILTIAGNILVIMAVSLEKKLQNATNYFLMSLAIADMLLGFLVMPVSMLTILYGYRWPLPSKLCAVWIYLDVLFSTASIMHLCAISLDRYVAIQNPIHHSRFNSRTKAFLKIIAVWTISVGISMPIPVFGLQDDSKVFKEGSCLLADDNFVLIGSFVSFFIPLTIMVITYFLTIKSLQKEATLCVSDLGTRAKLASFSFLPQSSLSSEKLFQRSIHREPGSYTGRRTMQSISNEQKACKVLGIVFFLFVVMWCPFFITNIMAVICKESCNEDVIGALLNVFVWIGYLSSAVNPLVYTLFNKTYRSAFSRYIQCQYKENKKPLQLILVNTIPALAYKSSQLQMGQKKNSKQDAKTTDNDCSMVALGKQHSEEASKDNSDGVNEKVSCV

O=S(=O)(NC1CCN(CCOc2ccccc2C2CCCC2)CC1)c1cccc(F)c1
Activity (Mus musculus [1]): 1400.7
Activity (Mus musculus [2]): 1682
Time (Mus musculus [3]): 234.4 s
Time (Mus musculus [4]): 192.5 s
Time (Mus musculus [5]): 103.5 s
Time (Mus musculus [6]): 142.8 s
inhibition (INH) (Mus musculus [7]): 18%
Ratio Ki (Homo sapiens): 31
pKi (D(2) dopamine receptor): 6.49
pKi [8]: 6.55
pKi [9]: 6.52
inhibition [10]: 61%
pKi [11]: 7.72
pKi [12]: 6.26
minimal effective dose (Mus musculus [13]): 2.5 mg/kg
minimal effective dose (Rattus norvegicus): 1.25 mg/kg
Activity (Mus musculus [14]): Non-toxic
Activity (Mus musculus [15]): 0.18 N
Activity (Mus musculus [16]): 0.29 N
Activity (Mus musculus [17]): 0.641 N
Activity (Mus musculus [18]): 0.426 N
Ki [19]: 1525 nM
Activity (Mus musculus [20]): Non-toxic
